The source of these data is ChEMBL document CHEMBL4311951, “Potent and Preferential Degradation of CDK6 via Proteolysis Targeting Chimera Degraders” (J Med Chem, 2019).

Calls of active or inactive are those of the source. No cut-off for these calls is given here.

For experiment [1], the target named is T1, von Hippel-Lindau disease tumor suppressor/Cyclin-dependent kinase 6 (Homo sapiens) (UniProt Q00534+P40337). In words: Induction of VHL-mediated CDK6 degradation in human DAOY cells at 1 uM after 24 hrs by immunoblot analysis. The experiment is classed as cell-based. In short, it runs like this: (§1)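 Medulloblastoma DAOY cells treated 24 h with PROTACs at 1 μM; CDK6 levels then assessed by immunoblot. Palbociclib at 500 nM and 1 μM as positive control.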
On the technique in general: Immunoblotting shows a protein as a band on a membrane.

Experiment [2] concerns the target von Hippel-Lindau disease tumor suppressor/Cyclin-dependent kinase 4 (Homo sapiens) (UniProt P11802+P40337). In words: Induction of VHL-mediated CDK4 degradation in human U251 cells at 1 uM after 24 hrs by immunoblot analysis. The experiment is classed as cell-based.
For experiment [3], the target named is T1, von Hippel-Lindau disease tumor suppressor/Cyclin-dependent kinase 6 (Homo sapiens). Briefly: Induction of VHL-mediated CDK6 degradation in human U251 cells at 1 uM after 24 hrs by immunoblot analysis. In kind it is cell-based.
A further experiment concerns HL-60. Briefly: Antiproliferative activity against human HL60 cells after 84 hrs by CCK8 assay. In kind it is functional, cell-based. Put shortly:
(§2)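 Suspension haematopoietic lines seeded in triplicate in 96-well plates; drug stock added immediately to the final concentrations. After 84 h culture, CCK-8 reagent added and absorbance at OD450 nm read after 2 h incubation.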
A general note: Tetrazolium assays rely on reduction of a dye to a coloured formazan, in cell work by metabolically active cells.

A further experiment relates to THP-1. In words: Antiproliferative activity against human THP1 cells after 84 hrs by CCK8 assay. In kind it is functional, cell-based. Put shortly: as §2
Another experiment relates to JeKo-1. In words: Antiproliferative activity against human JeKo1 cells after 84 hrs by CCK8 assay. The experiment is classed as functional, cell-based. In short, it runs like this: as §2
A further experiment relates to RPMI-8226. Briefly: Antiproliferative activity against human RPMI8226 cells after 84 hrs by CCK8 assay. In kind it is functional, cell-based. Put shortly: as §2
The next experiment concerns MM1.S. In words: Antiproliferative activity against human MM1S cells after 84 hrs by CCK8 assay. In kind it is functional, cell-based. In short, it runs like this:
as §2

The species entered for experiment [4] is Homo sapiens. In words: (§3) Antiproliferative activity against human Mino cells after 84 hrs by CCK8 assay. The experiment is classed as functional, cell-based. Put shortly:
as §2

Experiment [5] addresses Protein cereblon/Cyclin-dependent kinase 4 (Homo sapiens, UniProt P11802+Q96SW2). In words: Induction of CRBN-mediated CDK4 degradation in human U251 cells after 24 hrs by immunoblot analysis. In kind it is cell-based.
The target of experiment [6] is Protein cereblon/Cyclin-dependent kinase 6 (Homo sapiens, UniProt Q00534+Q96SW2). In words: Induction of CRBN-mediated CDK6 degradation in human U251 cells after 24 hrs by immunoblot analysis. The experiment is classed as cell-based.
Experiment [7] in a line: as §3. In kind it is functional, cell-based. Put shortly:
as §2

The subject of experiment [8] is E3 ubiquitin-protein ligase Mdm2/Cyclin-dependent kinase 4 (Homo sapiens). In words: Induction of MDM2-mediated CDK4 degradation in human U251 cells at 1 uM after 24 hrs by immunoblot analysis.
Experiment [9] deals with T2, E3 ubiquitin-protein ligase Mdm2/CDK6 (Homo sapiens) (UniProt Q00987+Q00534). Briefly: Induction of MDM2-mediated CDK6 degradation in human DAOY cells at 1 uM after 24 hrs by immunoblot analysis. In kind it is cell-based. In short, it runs like this:
as §1

Experiment [10] deals with T2, E3 ubiquitin-protein ligase Mdm2/CDK6 (Homo sapiens). In words: Induction of MDM2-mediated CDK6 degradation in human U251 cells at 1 uM after 24 hrs by immunoblot analysis. The experiment is classed as cell-based.
The next experiment concerns Daoy. In words: Induction of cIAP-mediated CDK6 degradation in human DAOY cells at 1 uM after 24 hrs by immunoblot analysis. In kind it is cell-based. Put shortly:
as §1

Experiment [11] is filed under the species Homo sapiens. In words: Induction of cIAP-mediated CDK4 degradation in human U251 cells at 1 uM after 24 hrs by immunoblot analysis. The experiment is classed as cell-based.
The species named for experiment [12] is Homo sapiens. In words: Induction of cIAP-mediated CDK6 degradation in human U251 cells at 1 uM after 24 hrs by immunoblot analysis. The experiment is classed as cell-based.

Chain of Protein cereblon/Cyclin-dependent kinase 4 (P11802 whole entry): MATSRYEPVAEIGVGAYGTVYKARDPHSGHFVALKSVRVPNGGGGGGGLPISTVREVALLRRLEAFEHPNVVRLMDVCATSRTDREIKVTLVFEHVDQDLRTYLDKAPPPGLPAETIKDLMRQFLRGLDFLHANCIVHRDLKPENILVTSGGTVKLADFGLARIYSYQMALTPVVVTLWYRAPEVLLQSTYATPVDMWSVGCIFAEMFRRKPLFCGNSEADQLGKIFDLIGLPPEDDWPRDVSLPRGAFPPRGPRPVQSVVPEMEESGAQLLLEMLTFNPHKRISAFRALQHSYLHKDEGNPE
Chain of Protein cereblon/Cyclin-dependent kinase 4 (Q96SW2 whole entry): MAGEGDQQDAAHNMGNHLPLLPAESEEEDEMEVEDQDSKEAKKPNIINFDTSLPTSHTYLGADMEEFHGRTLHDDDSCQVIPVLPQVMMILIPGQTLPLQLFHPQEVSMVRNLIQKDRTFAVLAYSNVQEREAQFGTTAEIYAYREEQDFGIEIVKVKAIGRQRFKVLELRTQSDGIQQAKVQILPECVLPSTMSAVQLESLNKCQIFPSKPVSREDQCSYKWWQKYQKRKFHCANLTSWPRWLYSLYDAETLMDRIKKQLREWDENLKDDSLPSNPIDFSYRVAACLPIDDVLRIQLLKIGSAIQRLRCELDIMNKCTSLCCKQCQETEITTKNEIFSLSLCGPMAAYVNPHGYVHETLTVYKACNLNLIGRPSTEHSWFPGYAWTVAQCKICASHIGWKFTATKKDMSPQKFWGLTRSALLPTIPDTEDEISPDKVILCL
T2 sequence (Q00534 whole entry, looked up): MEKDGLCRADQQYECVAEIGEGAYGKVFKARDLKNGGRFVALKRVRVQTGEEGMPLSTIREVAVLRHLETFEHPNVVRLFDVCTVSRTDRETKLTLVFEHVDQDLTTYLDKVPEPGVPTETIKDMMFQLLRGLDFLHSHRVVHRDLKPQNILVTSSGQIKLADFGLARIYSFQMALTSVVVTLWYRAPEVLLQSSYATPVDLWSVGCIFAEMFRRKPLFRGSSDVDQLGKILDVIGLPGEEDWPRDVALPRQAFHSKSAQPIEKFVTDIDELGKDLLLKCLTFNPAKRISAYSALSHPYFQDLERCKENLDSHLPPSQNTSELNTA
T2 sequence (Q00987 whole entry, looked up): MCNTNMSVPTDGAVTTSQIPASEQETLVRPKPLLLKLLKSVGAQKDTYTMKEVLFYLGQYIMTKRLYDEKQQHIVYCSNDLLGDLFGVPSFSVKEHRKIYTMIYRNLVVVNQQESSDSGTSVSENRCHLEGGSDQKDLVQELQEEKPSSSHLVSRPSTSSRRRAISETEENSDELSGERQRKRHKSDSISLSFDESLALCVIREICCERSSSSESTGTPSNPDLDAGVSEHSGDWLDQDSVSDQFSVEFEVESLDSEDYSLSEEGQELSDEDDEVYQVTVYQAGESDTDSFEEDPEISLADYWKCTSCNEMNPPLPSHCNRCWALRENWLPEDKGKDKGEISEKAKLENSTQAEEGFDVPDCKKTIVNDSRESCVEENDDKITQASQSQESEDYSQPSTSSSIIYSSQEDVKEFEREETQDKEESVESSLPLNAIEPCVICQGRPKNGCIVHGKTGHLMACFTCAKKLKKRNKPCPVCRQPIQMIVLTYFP
Chain of von Hippel-Lindau disease tumor suppressor/Cyclin-dependent kinase 4 (Homo sapiens) (P11802 2-303 limits assumed): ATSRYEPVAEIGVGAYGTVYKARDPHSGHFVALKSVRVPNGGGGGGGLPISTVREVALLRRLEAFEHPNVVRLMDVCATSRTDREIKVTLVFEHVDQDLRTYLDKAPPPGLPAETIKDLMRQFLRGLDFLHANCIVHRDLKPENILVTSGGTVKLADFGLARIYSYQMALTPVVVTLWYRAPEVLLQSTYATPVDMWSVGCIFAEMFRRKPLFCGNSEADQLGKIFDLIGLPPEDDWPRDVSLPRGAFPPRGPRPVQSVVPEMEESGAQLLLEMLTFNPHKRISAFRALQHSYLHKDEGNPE
Chain of von Hippel-Lindau disease tumor suppressor/Cyclin-dependent kinase 4 (Homo sapiens) (P40337 whole entry partner): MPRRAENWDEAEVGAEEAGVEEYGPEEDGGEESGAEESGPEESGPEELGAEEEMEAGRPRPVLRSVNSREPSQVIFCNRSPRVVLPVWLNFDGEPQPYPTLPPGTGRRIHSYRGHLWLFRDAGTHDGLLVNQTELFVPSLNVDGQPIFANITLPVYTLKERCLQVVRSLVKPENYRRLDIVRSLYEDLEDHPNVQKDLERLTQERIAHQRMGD
T1 sequence (P40337 whole entry, looked up): as the sequence (P40337 whole entry partner) above
T1 sequence (Q00534 whole entry, looked up): as the sequence (Q00534 whole entry, looked up) above

`CC(=O)c1c(C)c2cnc(Nc3ccc(N4CCN(Cc5cn(CCOCCOCCNC(=O)CCC(=O)N[C@H](C(=O)N6C[C@H](O)C[C@H]6C(=O)NCc6ccc(-c7scnc7C)cc6)C(C)(C)C)nn5)CC4)cn3)nc2n(C2CCCC2)c1=O`: the result in experiment [1], in experiment [2] and in [3] was inactive.

`CCN1C(=O)CCC(N2C(=O)c3cccc(NCCOCCn4cc(CN5CCN(c6ccc(Nc7ncc8c(C)c(C(C)=O)c(=O)n(C9CCCC9)c8n7)nc6)CC5)nn4)c3C2=O)C1=O` (configuration not stated): the outcome in the experiment on HL-60, in the experiment on THP-1, in the experiment on JeKo-1, in the experiment with RPMI-8226, in the experiment with MM1.S and in the experiment listed under Homo sapiens [4] was inactive.

Consider `CC(=O)c1c(C)c2cnc(Nc3ccc(N4CCN(Cc5cn(CCOCCOCCOCCOCCNC(=O)CCC(=O)N[C@H](C(=O)N6C[C@H](O)C[C@H]6C(=O)NCc6ccc(-c7scnc7C)cc6)C(C)(C)C)nn5)CC4)cn3)nc2n(C2CCCC2)c1=O`, for which the result in experiment [1], in experiment [2] and in experiment [3] was inactive.

As usually defined, the DC50 is the concentration giving 50% degradation. The low end stands for a more potent degrader, the high end for a less potent degrader. As to `CC(=O)c1c(C)c2cnc(Nc3ccc(N4CCN(CCOCCOCCNc5cccc6c5C(=O)N(C5CCC(=O)NC5=O)C6=O)CC4)cn3)nc2n(C2CCCC2)c1=O` (configuration not stated), the DC50 in [5] is more than 50 nM; in [6], 1.6 nM.

On to `CC(=O)c1c(C)c2cnc(Nc3ccc(N4CCN(CC(=O)NCCOCCOCCNc5cccc6c5C(=O)N(C5CCC(=O)NC5=O)C6=O)CC4)cn3)nc2n(C2CCCC2)c1=O` (configuration not stated), for which the DC50 in [5] was more than 100 nM; in [6] it was 24.2 nM.

Consider `CN(C)C(=O)c1cc2cnc(Nc3ccc(N4CCN(Cc5cn(CCOCCOCCNc6cccc7c6C(=O)N(C6CCC(=O)NC6=O)C7=O)nn5)CC4)cn3)nc2n1C1CCCC1` (configuration not stated), for which the outcome in [6] was inactive.

With `CN(C)C(=O)c1cc2cnc(Nc3ccc(N4CCN(Cc5cn(CCOCCOCCOCCNc6cccc7c6C(=O)N(C6CCC(=O)NC6=O)C7=O)nn5)CC4)cn3)nc2n1C1CCCC1` (configuration not stated), the result in [6] was inactive.

Take `Cc1nc2c(F)cc(-c3nc(Nc4ccc(CN5CCN(Cc6cn(CCOCCOCCNc7cccc8c7C(=O)N(C7CCC(=O)NC7=O)C8=O)nn6)CC5)cn4)ncc3F)cc2n1C(C)C` (configuration not stated): the DC50 in experiment [5] was more than 500 nM; in [6], 130 nM.

As usually defined, the IC50 is the concentration that gives 50% inhibition. High values mean lower potency, low ones higher potency. Consider `CC(=O)c1c(C)c2cnc(Nc3ccc(N4CCNCC4)cn3)nc2n(C2CCCC2)c1=O` [PALBOCICLIB], for which the result with HL-60, in the experiment with THP-1, in the experiment with JeKo-1 and in the experiment on RPMI-8226 was Active. In addition, the IC50 came out at 200 nM with MM1.S and 45 nM in [7].

Regarding `CC(=O)c1c(C)c2cnc(Nc3ccc(N4CCN(Cc5cn(CCCCC#Cc6cccc7c6C(=O)N(C6CCC(=O)NC6=O)C7=O)nn5)CC4)cn3)nc2n(C2CCCC2)c1=O` (configuration not stated), the DC50 in experiment [5] is more than 100 nM; in [6], 81.6 nM.

Turning to `COc1ccc(C2=N[C@H](c3ccc(Cl)cc3)[C@H](c3ccc(Cl)cc3)N2C(=O)N2CCN(CC(=O)NCCOCCOCCOCCn3cc(CN4CCN(c5ccc(Nc6ncc7c(C)c(C(C)=O)c(=O)n(C8CCCC8)c7n6)nc5)CC4)nn3)C(=O)C2)c(OC(C)C)c1`, the outcome in [8], in experiment [9] and in experiment [10] was inactive.

With `CCN1C(=O)CCC(N2C(=O)c3cccc(NCCOCCOCCn4cc(CN5CCN(c6ccc(Nc7ncc8c(C)c(C(C)=O)c(=O)n(C9CCCC9)c8n7)nc6)CC5)nn4)c3C2=O)C1=O` (configuration not stated), the result in the experiment on HL-60, in the experiment with THP-1, in the experiment with JeKo-1, in the experiment on RPMI-8226, in the experiment on MM1.S and in the experiment filed under Homo sapiens [4] was inactive.

For the compound `CC(=O)c1c(C)c2cnc(Nc3ccc(N4CCN(Cc5cn(CCOCCOCCOCCNC(=O)[C@H](CC(C)C)NC(=O)[C@@H](O)[C@H](N)Cc6ccccc6)nn5)CC4)cn3)nc2n(C2CCCC2)c1=O`, the outcome with Daoy, in the experiment listed under Homo sapiens [11] and in the experiment listed under Homo sapiens [12] was inactive.

In the case of `Cc1nc2c(F)cc(-c3nc(Nc4ccc(CN5CCN(Cc6cn(CCOCCOCCOCCOCCNc7cccc8c7C(=O)N(C7CCC(=O)NC7=O)C8=O)nn6)CC5)cn4)ncc3F)cc2n1C(C)C` (configuration not stated), the DC50 in experiment [5] was more than 500 nM; in [6] it was 146 nM.

With `CC(=O)c1c(C)c2cnc(Nc3ccc(N4CCN(CC(=O)NCCOCCNc5cccc6c5C(=O)N(C5CCC(=O)NC5=O)C6=O)CC4)cn3)nc2n(C2CCCC2)c1=O` (configuration not stated), the DC50 in experiment [5] is more than 100 nM; in [6], 1.1 nM.

Take `CC(=O)c1c(C)c2cnc(Nc3ccc(N4CCN(Cc5cn(CCOCCNC(=O)[C@H](CC(C)C)NC(=O)[C@@H](O)[C@H](N)Cc6ccccc6)nn5)CC4)cn3)nc2n(C2CCCC2)c1=O`: the result in the experiment with Daoy, in the experiment filed under Homo sapiens [11] and in the experiment listed under Homo sapiens [12] was inactive.

Take `COc1ccc(C2=N[C@H](c3ccc(Cl)cc3)[C@H](c3ccc(Cl)cc3)N2C(=O)N2CCN(CC(=O)NCCOCCn3cc(CN4CCN(c5ccc(Nc6ncc7c(C)c(C(C)=O)c(=O)n(C8CCCC8)c7n6)nc5)CC4)nn3)C(=O)C2)c(OC(C)C)c1`: the result in experiment [8], in experiment [9] and in [10] was inactive.

Turning to `CC(=O)c1c(C)c2cnc(Nc3ccc(N4CCN(Cc5cn(CCCCCCNc6cccc7c6C(=O)N(C6CCC(=O)NC6=O)C7=O)nn5)CC4)cn3)nc2n(C2CCCC2)c1=O` (configuration not stated), the DC50 in [5] was more than 100 nM; in experiment [6] it was 10.6 nM.

As for `CC(=O)c1c(C)c2cnc(Nc3ccc(N4CCN(Cc5cn(CCOCCOCCOCCOCCNC(=O)[C@H](CC(C)C)NC(=O)[C@@H](O)[C@H](N)Cc6ccccc6)nn5)CC4)cn3)nc2n(C2CCCC2)c1=O`, the result in the experiment on Daoy, in the experiment filed under Homo sapiens [11] and in the experiment listed under Homo sapiens [12] was inactive.

Turning to `CC(=O)c1c(C)c2cnc(Nc3ccc(N4CCN(Cc5cn(CCCCCCc6cccc7c6C(=O)N(C6CCC(=O)NC6=O)C7=O)nn5)CC4)cn3)nc2n(C2CCCC2)c1=O` (configuration not stated), the DC50 is more than 50 nM in [5] and 1.7 nM in experiment [6].

Consider `CC(=O)c1c(C)c2cnc(Nc3ccc(N4CCN(Cc5cn(CCOCCNC(=O)CCC(=O)N[C@H](C(=O)N6C[C@H](O)C[C@H]6C(=O)NCc6ccc(-c7scnc7C)cc6)C(C)(C)C)nn5)CC4)cn3)nc2n(C2CCCC2)c1=O`, for which the result in [1], in [2] and in [3] was inactive.

With `CC(=O)c1c(C)c2cnc(Nc3ccc(N4CCN(Cc5cn(CCOCCOCCNC(=O)[C@H](CC(C)C)NC(=O)[C@@H](O)[C@H](N)Cc6ccccc6)nn5)CC4)cn3)nc2n(C2CCCC2)c1=O`, the result with Daoy, in the experiment listed under Homo sapiens [11] and in the experiment filed under Homo sapiens [12] was inactive.

In the case of `COc1ccc(C2=N[C@H](c3ccc(Cl)cc3)[C@H](c3ccc(Cl)cc3)N2C(=O)N2CCN(CC(=O)NCCOCCOCCn3cc(CN4CCN(c5ccc(Nc6ncc7c(C)c(C(C)=O)c(=O)n(C8CCCC8)c7n6)nc5)CC4)nn3)CC2)c(OC(C)C)c1`, the result in [8], in experiment [9] and in [10] was inactive.

For `CN(C)C(=O)c1cc2cnc(Nc3ccc(N4CCN(Cc5cn(CCOCCNc6cccc7c6C(=O)N(C6CCC(=O)NC6=O)C7=O)nn5)CC4)cn3)nc2n1C1CCCC1` (configuration not stated), in experiment [6], the outcome was inactive.

With `CC(=O)c1c(C)c2cnc(Nc3ccc(N4CCN(Cc5cn(CCOCCOCCOCCNC(=O)CCC(=O)N[C@H](C(=O)N6C[C@H](O)C[C@H]6C(=O)NCc6ccc(-c7scnc7C)cc6)C(C)(C)C)nn5)CC4)cn3)nc2n(C2CCCC2)c1=O`, the outcome in experiment [1], in [2] and in [3] was inactive.

For `Cc1nc2c(F)cc(-c3nc(Nc4ccc(CN5CCN(Cc6cn(CCOCCNc7cccc8c7C(=O)N(C7CCC(=O)NC7=O)C8=O)nn6)CC5)cn4)ncc3F)cc2n1C(C)C` (configuration not stated), the DC50 in experiment [5] was more than 500 nM; in experiment [6], 8.6 nM.
